Measured values published in ChEMBL document CHEMBL4725358 (J Med Chem, 2020).
Activity calls are given as the source filed them. The rule behind the calls is not given here.

How the values were obtained:
Assay type in all cases: cell-based
[1] = biological target: Probable G-protein coupled receptor 34 (Mus musculus, UniProt Q9R1K6); assay: Agonist activity at mouse GPR34 expressed in HEK293 cells co-transfected with AP-TGFalpha/Galphaq/i1 assessed as induction of ectodomain shedding of membrane bound AP-TGFalpha after 1 hr by p-NPP substrate based microplate reader analysis; details: read-out: EC50
Outline: (§1)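 HEK293 cells transiently transfected with AP-TGFα, chimeric Gα and mouse GPR34 vectors, then treated with compound. Empty-vector cells (AP-TGFα plus chimeric Gα) served as background. Receptor-specific AP-TGFα release was taken after subtracting that background, and concentration-response curves gave EC50 and Emax. Mean and SEM of 3−8 independent experiments.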

[2] = biological target: Probable G-protein coupled receptor 34 (Mus musculus) (UniProt Q9R1K6); assay: Agonist activity at mouse GPR34 expressed in HEK293 cells co-transfected with AP-TGFalpha/Galphaq/i1 assessed as induction of ectodomain shedding of membrane bound AP-TGFalpha after 1 hr by p-NPP substrate based microplate reader analysis relative to control; outline: as §1
[3] = biological target: Probable G-protein coupled receptor 34 (Mus musculus) (UniProt Q9R1K6); assay: Agonist activity at mouse GPR34 expressed in HEK293 cells co-transfected with AP-TGFalpha/Galphaq/i1 assessed as induction of ectodomain shedding of membrane bound AP-TGFalpha after 1 hr by p-NPP substrate based microplate reader analysis relative to positive control; outline: as §1
[4] = biological target: Putative P2Y purinoceptor 10 (Mus musculus, UniProt Q8BFU7); assay: Agonist activity at mouse P2Y10 expressed in HEK293 cells co-transfected with AP-TGFalpha/Galphaq/i1 assessed as induction of ectodomain shedding of membrane bound AP-TGFalpha after 1 hr by p-NPP substrate based microplate reader analysis
Outline: (§2)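 Run the same way as the GPR34 shedding assay, but with a mouse P2Y10 expression vector in HEK293 cells alongside AP-TGFα and chimeric Gα. Receptor-specific AP-TGFα release was found by subtracting the empty-vector background. EC50 and Emax came from concentration-response curves. Mean and SEM of 3−8 independent experiments.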

[5] = biological target: Putative P2Y purinoceptor 10 (Mus musculus) (UniProt Q8BFU7); assay: Agonist activity at mouse P2Y10 expressed in HEK293 cells co-transfected with AP-TGFalpha/Galphaq/i1 assessed as induction of ectodomain shedding of membrane bound AP-TGFalpha after 1 hr by p-NPP substrate based microplate reader analysis relative to control; outline: as §2
[6] = biological target: Putative P2Y purinoceptor 10 (Mus musculus) (UniProt Q8BFU7); assay: Agonist activity at mouse P2Y10 expressed in HEK293 cells co-transfected with AP-TGFalpha/Galphaq/i1 assessed as induction of ectodomain shedding of membrane bound AP-TGFalpha after 1 hr by p-NPP substrate based microplate reader analysis relative to positive control; outline: as §2

Putative P2Y purinoceptor 10 (Mus musculus), sequence (Q8BFU7 whole entry, the tested form may be a part): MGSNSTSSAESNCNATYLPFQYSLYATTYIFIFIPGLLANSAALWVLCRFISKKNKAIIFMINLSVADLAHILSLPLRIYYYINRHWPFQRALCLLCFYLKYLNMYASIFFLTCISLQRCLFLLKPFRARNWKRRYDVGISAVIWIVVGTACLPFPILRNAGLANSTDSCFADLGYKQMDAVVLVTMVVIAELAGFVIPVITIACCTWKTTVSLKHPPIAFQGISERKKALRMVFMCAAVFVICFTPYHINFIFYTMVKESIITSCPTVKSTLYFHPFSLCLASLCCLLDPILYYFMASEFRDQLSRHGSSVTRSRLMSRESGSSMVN
Putative P2Y purinoceptor 10, sequence (Q8BFU7 whole entry, the tested form may be a part): as above
Probable G-protein coupled receptor 34 (Mus musculus), sequence (Q9R1K6 whole entry, the tested form may be a part): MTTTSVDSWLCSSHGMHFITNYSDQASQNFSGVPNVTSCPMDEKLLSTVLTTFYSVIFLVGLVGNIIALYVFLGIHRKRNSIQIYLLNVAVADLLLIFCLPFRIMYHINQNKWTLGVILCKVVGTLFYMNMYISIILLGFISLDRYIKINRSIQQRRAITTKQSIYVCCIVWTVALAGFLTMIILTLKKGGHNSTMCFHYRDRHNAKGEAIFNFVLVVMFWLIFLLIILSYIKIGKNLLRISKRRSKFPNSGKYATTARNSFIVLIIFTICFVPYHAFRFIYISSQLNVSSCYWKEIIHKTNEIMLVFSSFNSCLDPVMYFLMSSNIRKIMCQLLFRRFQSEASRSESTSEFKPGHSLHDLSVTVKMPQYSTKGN
Probable G-protein coupled receptor 34, sequence (Q9R1K6 whole entry, the tested form may be a part): as above

Row | SMILES | EC50 [1] [nM] | Emax [2] | fold change (FC) ([3]; filed as agonist) | EC50 [4] [nM] | Emax [5] | fold change (FC) [6] | fold change (FC) [3] | fold change (FC) ([6]; filed as agonist)
1 | CCCCCCCC/C=C\CCCCCCCC(=O)OC[C@@H](COCCC)OP(=O)(O)OC[C@H](N)C(=O)O | 6.1 | 12.2% | 17 | > 3000 | inactive | inactive | – | –
2 | CCCCCCCC/C=C\CCCCCCCC(=O)OCCOP(=O)(O)OC[C@H](N)C(=O)O | > 3000 | inactive | – | 66 | 10.6% | – | inactive | 0.02
3 | CCCCCCCC/C=C\CCCCCCCC(=O)OCCCCCOP(=O)(O)OC[C@H](N)C(=O)O | 470 | 4.6% | 0.076 | 240 | 10.8% | – | – | 0.0061
4 | CCCCCCCCCCCOc1ccccc1CCC(=O)OCCOP(=O)(O)OC[C@H](N)C(=O)O | 330 | 4.8% | 0.12 | 5.7 | 12.7% | – | – | 0.32
5 | CCCCCCCC/C=C\CCCCCCCC(=O)OCCCCOP(=O)(O)OC[C@H](N)C(=O)O | 320 | 4.4% | 0.12 | 53 | 13.1% | – | – | 0.029
6 | CCCCCCCCCCCOc1ccccc1CCC(=O)O[C@H]1COCC[C@@H]1OP(=O)(O)OC[C@H](N)C(=O)O | > 3000 | inactive | – | 150 | 12.4% | – | inactive | 0.0085
7 | CCCCCCCC/C=C\CCCCCCCC(=O)O[C@H](C)COP(=O)(O)OC[C@H](N)C(=O)O | 250 | 6.1% | 0.22 | 79 | 11.4% | – | – | 0.02
8 | CCCCCCCC/C=C\CCCCCCCC(=O)OC[C@H](COC)OP(=O)(O)OC[C@H](N)C(=O)O | 620 | 7.5% | 0.13 | > 3000 | inactive | inactive | – | –
9 | CCCCCCCC/C=C\CCCCCCCC(=O)O[C@@H](C)COP(=O)(O)OC[C@H](N)C(=O)O | > 3000 | inactive | – | 390 | 11.6% | – | inactive | 0.0034
10 | C[C@H](COC(=O)CCc1ccccc1OCc1cccc(Oc2ccccc2)c1)OP(=O)(O)OC[C@H](N)C(=O)O | 9 | 12.4% | 11 | 290 | 13.2% | – | – | 0.0056
11 | C#CCOC[C@H](COC(=O)CCCCCCC/C=C\CCCCCCCC)OP(=O)(O)OC[C@H](N)C(=O)O | 12 | 12.6% | 10 | 420 | 3.2% | – | – | 0.00074
12 | CCCCCCCC/C=C\CCCCCCCC(=O)O[C@H](COC)COP(=O)(O)OC[C@H](N)C(=O)O | 160 | 9.7% | 0.52 | 70 | 2.5% | – | – | 0.0088
13 | CCCCCCCC/C=C\CCCCCCCC(=O)OCCCOP(=O)(O)OC[C@H](N)C(=O)O | 540 | 6.2% | 0.12 | 20 | 13.7% | – | – | 0.11
14 | CCCCCCCCCCCOc1ccccc1CCC(=O)OC1COCC[C@H]1OP(=O)(O)OC[C@H](N)C(=O)O (single isomer, unassigned) | 2.9 | 10% | 32 | 26 | 11.4% | – | – | 0.039
15 | CCCCCCCC/C=C\CCCCCCCC(=O)OC[C@@H](COCC)OP(=O)(O)OC[C@H](N)C(=O)O | 3.5 | 12.3% | 29 | > 3000 | inactive | inactive | – | –
